In series [1] the test system is Rattus norvegicus. As to the kind of experiment: Iron-clearing efficiency in non-iron-overloaded and bile duct-cannulated Sprague-Dawley rat assessed as reduction of liver iron content at 192 umol/kg, po qd for 10 days relative to control. The class given is functional. Also on record: scale not given: the % may be the effect or the level left. Summed up:
(§1)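 Male Sprague-Dawley rats (300–350 g) were fasted overnight and dosed orally once daily for 10 d. Dosing was 384 μmol/kg/d in gelatin capsules (n = 5) or by gavage as monosodium salt (n = 10), or 192 (n = 6) or 384 μmol/kg/d (n = 5) in capsules. Rats were fed ~3 h post-dose. Age-matched untreated controls (n = 12). Kidney, liver, heart and pancreas were taken on day 11, wet-ashed (120 °C, then H2O2), and iron was measured by flame absorption spectroscopy.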

Series [2] has as its system Rattus norvegicus. As to the kind of experiment: Iron-clearing efficiency in non-iron-overloaded and bile duct-cannulated Sprague-Dawley rat assessed as reduction of renal iron content at 192 umol/kg, po qd for 10 days relative to control. Format: functional. Also on record: scale not given: the % may be the effect or the level left. Summed up:
as §1

Series [3] concerns Rattus norvegicus. As to the kind of experiment: Iron-clearing efficiency in non-iron-overloaded and bile duct-cannulated Sprague-Dawley rat assessed as time required to maximum bile iron excretion at 300 umol/kg, po after 12 to 15 hrs. Format: functional, organism-based. In a few lines:
(§2)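 Non-iron-overloaded male Sprague-Dawley rats (400–450 g), bile duct-cannulated, given a single oral dose of 300 μmol/kg, either by gavage as monosodium salt or in capsules. Bile was collected at 3 h intervals for up to 48 h and urine every 24 h. Iron was measured by flame absorption spectroscopy. ICE = 24-h iron excretion of treated rats minus controls, divided by theoretical output (2:1 ligand:iron); percent. Mean ± SEM; one-tailed t-test.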

Series [4] deals with Rattus norvegicus. As to the kind of experiment: Iron-clearing efficiency in non-iron-overloaded and bile duct-cannulated Sprague-Dawley rat assessed as urine iron excretion at 300 umol/kg, po after 48 hrs relative to control. The class given is functional.
In series [5] the test system is Sapajus apella. As to the kind of experiment: Iron-clearing efficiency in iron-overloaded Cebus apella assessed as feces iron excretion at 75 umol/kg, po measured daily once for 5 days by lame absorption spectroscopy relative to control. Format: functional.
For series [6], the system named is Rattus norvegicus. As to the kind of experiment: Iron-clearing efficiency in non-iron-overloaded and bile duct-cannulated Sprague-Dawley rat assessed as reduction of pancreatic iron content at 192 umol/kg, po qd for 10 days relative to control. The class given is functional, organism-based. Summed up:
as §1

The test system of series [7] is Rattus norvegicus. As to the kind of experiment: Iron-clearing efficiency in non-iron-overloaded and bile duct-cannulated Sprague-Dawley rat assessed as reduction of renal iron content at 384 umol/kg, po qd for 10 days relative to control. The class given is functional. Also on record: scale not given: the % may be the effect or the level left. In a few lines: as §1

For series [8], the system named is Rattus norvegicus. As to the kind of experiment: Toxicity in Sprague-Dawley rat assessed as histopathological examination at 192 umol/kg, po qd for 10 days. The class given is organism-based. The following applies: in vivo, 240 h. Summed up: (§3)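 Male Sprague-Dawley rats (300–350 g), fasted overnight, were dosed orally once daily for 10 d. Dosing was 384 μmol/kg/d (capsules or by gavage as monosodium salt) or 192 μmol/kg/d (capsules). Age-matched untreated controls. Rats were euthanized 24 h after the last dose (day 11), and extensive tissues were examined histopathologically.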

In series [9] the test system is Rattus norvegicus. As to the kind of experiment: Iron-clearing efficiency in non-iron-overloaded and bile duct-cannulated Sprague-Dawley rat assessed as reduction of liver iron content at 384 umol/kg, po qd for 10 days relative to control. Format: functional. Also noted: scale not given: the % may be the effect or the level left. Summed up:
as §1

The test system of series [10] is Sapajus apella. As to the kind of experiment: Iron-clearing efficiency in iron-overloaded Cebus apella at 75 umol/kg, po measured daily once for 2 days by flame absorption spectroscopy relative to control. The class given is functional. Summed up:
(§4)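 Iron-overloaded Cebus apella (3.5–4 kg; iv iron dextran to about 500 mg Fe/kg, ≥60 days before use) dosed orally at 75 μmol/kg, by gavage as monosodium salt (1 equiv NaOH in distilled water) or in capsules. Feces and urine collected every 24 h from 4 days pre-drug to 5 days post-drug; iron by flame absorption spectroscopy. ICE = 2-day post-drug iron minus 4-day baseline average, divided by theoretical output (2:1 ligand:iron); percent. Performance ratio = mean primate ICE/rodent ICE.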

In series [11] the test system is Rattus norvegicus. As to the kind of experiment: Iron-clearing efficiency in non-iron-overloaded and bile duct-cannulated Sprague-Dawley rat assessed as reduction of pancreatic iron content at 384 umol/kg, po qd for 10 days relative to control. Format: functional, organism-based. In a few lines:
as §1

Series [12] has as its system Rattus norvegicus. As to the kind of experiment: Iron-clearing efficiency in non-iron-overloaded and bile duct-cannulated Sprague-Dawley rat at 300 umol/kg, po after 48 hrs relative to control. The class given is functional. In a few lines: as §2
For series [13], the system named is Rattus norvegicus. As to the kind of experiment: Iron-clearing efficiency in non-iron-overloaded and bile duct-cannulated Sprague-Dawley rat assessed as reduction of cardiac iron content at 384 umol/kg, po qd for 10 days relative to control. The class given is functional, organism-based. The following applies: Heart. In a few lines:
as §1

The nature of series [14]: Octanol-water partition coefficient, log P in Tris buffer at pH 7.4 by shake flask method. Format: physicochemical. In a few lines:
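Octanol/water partition was measured at pH 7.4 (Tris buffer) by the shake-flask direct method. The fraction of drug in octanol is expressed as log P_app.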

For series [15], the system named is Rattus norvegicus. As to the kind of experiment: Toxicity in Sprague-Dawley rat assessed as mild to moderate vacuolar degeneration of proximal tubular epithelial cells at 384 umol/kg, po qd for 10 days. The class given is organism-based, Epithelial cell. The following applies: in vivo, 240 h. In a few lines:
as §3

A short description of series [16]: Ratio of iron-clearing efficiency in iron-overloaded Cebus apella at 75 umol/kg, po to iron-clearing efficiency in non-iron-overloaded and bile duct-cannulated Sprague-Dawley rat at 300 umol/kg, po after 48 hrs. Format: functional, organism-based. In a few lines:
as §4

The subject of series [17] is Rattus norvegicus. As to the kind of experiment: Iron-clearing efficiency in non-iron-overloaded and bile duct-cannulated Sprague-Dawley rat assessed as bile iron excretion at 300 umol/kg, po up to 48 hrs. Format: functional, organism-based. In a few lines: as §2
For series [18], the system named is Rattus norvegicus. As to the kind of experiment: Iron-clearing efficiency in non-iron-overloaded and bile duct-cannulated Sprague-Dawley rat assessed as reduction of cardiac iron content at 192 umol/kg, po qd for 10 days relative to control. The following applies: Heart. Format: functional, organism-based. Summed up:
as §1

Series [19] relates to Rattus norvegicus. As to the kind of experiment: Renal toxicity in Sprague-Dawley rat at 384 umol/kg, po qd for 10 days. Format: organism-based. The following applies: in vivo, 240 h. In a few lines:
as §3

The test system of series [20] is Sapajus apella. As to the kind of experiment: Iron-clearing efficiency in iron-overloaded Cebus apella assessed as urine iron excretion at 75 umol/kg, po measured daily once for 5 days by lame absorption spectroscopy relative to control. The class given is functional.

Calls of active or inactive are those of the source. No cut-off for these calls is given here.

Consider `CCOC(=O)[C@@]1(C)CSC(c2ccc(OCCOCCOC)cc2O)=N1`, for which the Activity is 27% in the series on Rattus norvegicus [1]; 12.6% in the series with Rattus norvegicus [2]; 1% with Rattus norvegicus [4]; 98% in the series on Sapajus apella [5]; 32.1% in the series on Rattus norvegicus [7]; “Non-toxic” with Rattus norvegicus [8]. The Activity with Rattus norvegicus [9] is 59.1%; in the series with Sapajus apella [10], 8.8%; in the series with Rattus norvegicus [12] it was 25.9%; in the series with Rattus norvegicus [15] it was “Toxic”; with Rattus norvegicus [19], “Toxic”; with Sapajus apella [20], 2%. Besides, the outcome in the series on Rattus norvegicus [3], in the series on Rattus norvegicus [6], in the series with Rattus norvegicus [11], in the series with Rattus norvegicus [13] and in the series with Rattus norvegicus [18] was inactive. In series [14], this molecule showed a pH-dependent lipophilicity (logD) of 3. In addition, in series [16], the Ratio is 0.3. For the same molecule, the outcome with Rattus norvegicus [17] was Active.

The term logD denotes the decadic logarithm of the distribution of all forms, ionised or not, between an organic phase and buffer at a given pH.

The record behind these values is ChEMBL document CHEMBL1156979, “The impact of polyether chain length on the iron clearing efficiency and physiochemical properties of desferrithiocin analogues” (J Med Chem, 2010).
